Assay [1] concerns the target T1, Muscarinic acetylcholine receptor M1 (Homo sapiens) (UniProt P11229).
T1 sequence (whole entry): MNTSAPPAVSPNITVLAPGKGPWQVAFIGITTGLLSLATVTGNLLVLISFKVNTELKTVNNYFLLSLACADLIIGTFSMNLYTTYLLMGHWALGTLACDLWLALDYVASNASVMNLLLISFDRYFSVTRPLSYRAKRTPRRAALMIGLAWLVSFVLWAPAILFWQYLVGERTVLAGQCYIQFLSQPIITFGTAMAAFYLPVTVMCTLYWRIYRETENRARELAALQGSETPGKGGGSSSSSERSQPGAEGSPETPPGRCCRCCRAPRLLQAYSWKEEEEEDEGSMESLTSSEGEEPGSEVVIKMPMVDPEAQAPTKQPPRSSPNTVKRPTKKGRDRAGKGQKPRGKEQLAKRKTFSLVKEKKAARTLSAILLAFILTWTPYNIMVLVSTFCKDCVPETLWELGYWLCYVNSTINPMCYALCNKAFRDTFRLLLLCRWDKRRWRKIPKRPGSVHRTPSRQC
Put plainly: Displacement of [3H]-NMS from human muscarinic M1 acetylcholine receptor expressed CHO cells after 4 hrs by scintillation counting. Format: cell-based. In outline:
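Whole FlpInCHO cells stably expressing human M1 mAChR, 20000/well, grown 8 h at 37 °C then serum-starved overnight. Binding buffer 10 mM HEPES, 100 mM NaCl, 10 mM MgCl2, pH 7.4. […] Ice-cold 0.9% NaCl washes, scintillation counting. Curves fitted to allosteric ternary complex model giving pKB and log α.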
A general note: In a radioligand displacement assay an active substance lowers the binding of a labelled ligand.

In assay [2] the target is T2, Muscarinic acetylcholine receptor M1 (Homo sapiens, UniProt P11229).
T2 sequence (P11229 whole entry): T1 sequence (whole entry)
The assay is described as follows: Allosteric modulation of human muscarinic M1 acetylcholine receptor expressed CHO cells assessed as intracellular calcium mobilization after 1 hr by Fluo-4-AM based fluorescence assay. The format is functional, cell-based. In a few lines:
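Cells were FlpInCHO-hM1, serum-starved overnight, then loaded 1 h at 37 °C with 1 μM Fluo-4-AM in Ca2+ buffer (pH 7.4, 4 mM probenecid). ACh titrations with or without increasing modulator concentrations were co-added at 20 s. Curves were fitted to an operational model of allosterism (αβ, τB). Experiments were done three to four times in duplicate.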

Assay [3] has as its target T2, Muscarinic acetylcholine receptor M1. The assay is described as follows: Agonist activity at human muscarinic M1 acetylcholine receptor expressed CHO cells assessed as intracellular calcium mobilization after 1 hr by Fluo-4-AM based fluorescence assay. Format: functional, cell-based. In a few lines: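 FlpInCHO cells stably expressing human M1 were seeded at 20000/well, grown 8 h at 37 °C in DMEM with 5% FBS, and serum-starved overnight. They were loaded 1 h at 37 °C with 1 μM Fluo-4-AM in HEPES Ca2+ buffer (0.5% BSA, 4 mM probenecid, pH 7.4). Modulator alone was added at 20 s and fluorescence was read at 485/520 nm over 100 s. Peak minus baseline was normalized to 100 μM ATP. Efficacy came from an operational model of allosteric agonism.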

`CCOC(=O)c1cn(Cc2ccc(-c3ccccc3)cc2)c2cccc(OC)c2c1=O` registered a pKb in assay [1] of 5.16.

Turning to `CCOC(=O)c1cn(Cc2ccc(-c3ccccc3)cc2)c2c(F)ccc(F)c2c1=O`, in assay [1], the pKb amounted to 3.75.

Compound `COc1ccc(Cn2cc(C(=O)N3CCOCC3)c(=O)c3c(F)ccc(F)c32)cc1` yielded a pKb in assay [1] of 4.97.

In assay [1], `CC(C)(C)OC(=O)N1CCC(Cn2cc(C(=O)O)c(=O)c3ccccc32)CC1` had a pKb of 4.7.

As for `O=C(O)c1cn(Cc2ccccc2-c2ccccc2)c2c(F)ccc(F)c2c1=O`, the pKb in assay [1] was determined as 5.

Consider `COc1ccc(Cn2cc(-c3nnn[nH]3)c(=O)c3c(F)ccc(F)c32)cc1`, for which, in assay [1], the pKb was found to be 4.97.

Compound `O=C(O)c1cn(-c2ccc(-c3ccccc3)cc2)c2ccccc2c1=O` registered a pKb in assay [1] of 4.73.

In turn, `O=C(O)c1cn(CC2CCN(Cc3ccccc3)CC2)c2ccccc2c1=O` showed a pKb in assay [1] of 5.13.

In assay [1], `COc1ccc(Cn2cc(C(=O)N3CCCCC3)c(=O)c3c(F)ccc(F)c32)cc1` came in with a pKb of 4.71.

For the compound `O=C(O)c1cn(CC2CCNCC2)c2ccccc2c1=O`, in assay [1], the pKb worked out at 4.82.

`CCOC(=O)c1cn(Cc2ccc(OC)cc2)c2c(F)ccc(F)c2c1=O` displayed a pKb in assay [1] of 5.12.

For the compound `CNC(=O)c1cn(Cc2ccc(OC)cc2)c2c(F)ccc(F)c2c1=O`, the pKb in assay [1] was 4.92.

`COc1ccc(Cn2cc(C(=O)N(C)C)c(=O)c3c(F)ccc(F)c32)cc1`: the pKb in assay [1] was 4.48.

With `O=C(O)c1cn(CC2CCN(C(=O)Nc3ccccc3)CC2)c2ccccc2c1=O`, in assay [1], the pKb amounted to 4.66.

`COc1ccc(Cn2cc(C#N)c(=O)c3c(F)ccc(F)c32)cc1` registered a pKb in assay [1] of 4.66.

On to `COc1ccc(-n2cc(C(=O)O)c(=O)c3ccccc32)cc1`, for which the pKb in assay [1] stood at 4.65.

On to `COc1ccc(Cn2cc(C(=O)O)c(=O)c3cccc(OC)c32)cc1`, for which the pKb in assay [1] was 4.75. This pKb and that of the compound before are within 0.2 log units of each other.

As for `COc1ccc(F)c2c(=O)c(C(=O)O)cn(Cc3ccc(-c4ccccc4)cc3)c12`, the pKb in assay [1] stood at 5.84.

On to `CCOC(=O)c1cn(Cc2ccc(OC)cc2)c2c(OC)ccc(F)c2c1=O`, for which the pKb in assay [1] turned out to be 4.82.

The compound `COc1ccc(Cn2cc(C(=O)N[C@H]3CCCC[C@@H]3O)c(=O)c3c(F)ccc(F)c32)cc1` gave a pKb in assay [1] of 4.99.

Consider `O=C(O)c1cn(Cc2ccc(-c3ccccc3)cc2)c2c(F)ccc(O)c2c1=O`, for which, in assay [1], the pKb is 5.55.

In the case of `COc1ccc(Cn2cc(C(=O)NCc3ccccc3)c(=O)c3c(F)ccc(F)c32)cc1`, in assay [1], the pKb worked out at 4.63.

`COc1ccc(Cn2cc(C(=O)O)c(=O)c3c(OC)cccc32)cc1`: the pKb in assay [1] was 4.62.

In assay [1], `CCOC(=O)c1cn(Cc2ccc(-c3ccccc3)cc2)c2c(OC)cccc2c1=O` gave a pKb of 4.08.

With `CCOC(=O)c1cn(Cc2ccc(OC)cc2)c2cccc(OC)c2c1=O`, in assay [1], the pKb worked out at 4.22.

In turn, `CCOC(=O)c1cn(Cc2ccc(-c3ccccc3)cc2)c2c(OC)ccc(F)c2c1=O` gave a pKb in assay [1] of 5.32.

In the case of `COc1cccc2c(=O)c(C(=O)O)cn(Cc3ccc(-c4ccccc4)cc3)c12`, the pKb in assay [1] stood at 5.71.

Compound `NCC#Cc1ccc(Cn2cc(C(=O)O)c(=O)c3c(F)ccc(F)c32)cc1` came in with a pKb in assay [1] of 4.96.

In assay [1], `COc1ccc(Cn2cc(C(N)=O)c(=O)c3c(F)ccc(F)c32)cc1` showed a pKb of 5.17.

As to `COc1ccc(Cn2cc(C(=O)Nc3ccccc3)c(=O)c3c(F)ccc(F)c32)cc1`, in assay [1], the negative-log Kb (pKb) is 4.8.

For `COc1cccc2c1c(=O)c(C(=O)O)cn2Cc1ccc(-c2ccccc2)cc1`, in assay [1], the pKb turned out to be 5.67.

Regarding `COc1ccc(Cn2cc(C(=O)O)c(=O)c3c(F)ccc(F)c32)cc1`, the EC50 in assay [2] and in assay [3] was 31.6 nM each time. Further, the pKb in assay [1] is 4.96.

For the compound `COc1ccc(Cn2cc(C(=O)NO)c(=O)c3c(F)ccc(F)c32)cc1`, the negative logarithm of the Kb (pKb) in assay [1] is 4.8.

As to `COc1ccc(Cn2cc(C(=O)O)c(=O)c3ccccc32)cc1`, the pKb in assay [1] was found to be 4.72.

For `O=C(O)c1cn(Cc2ccc(-c3ccccc3)cc2)c2c(F)ccc(F)c2c1=O`, in assay [1], the negative-log Kb (pKb) stood at 5.36.

In assay [1], `COc1ccc(Cn2cc(C(=O)NS(C)(=O)=O)c(=O)c3c(F)ccc(F)c32)cc1` came in with a pKb of 4.63.

As for `COc1ccc(Cn2cc(C(=O)NN3CCCCC3)c(=O)c3c(F)ccc(F)c32)cc1`, in assay [1], the pKb is 5.07.

The compound `O=C(O)c1cn(Cc2cccc(-c3ccccc3)c2)c2c(F)ccc(F)c2c1=O` showed a pKb in assay [1] of 5.55.

In turn, `CCNC(=O)c1cn(Cc2ccc(OC)cc2)c2c(F)ccc(F)c2c1=O` registered a pKb in assay [1] of 5.78.

`COc1ccc(Cn2cc(C(=O)NC(C)=O)c(=O)c3c(F)ccc(F)c32)cc1` showed a pKb in assay [1] of 4.35.

As for `CCOC(=O)c1cn(Cc2ccc(OC)cc2)c2c(OC)cccc2c1=O`, the pKb in assay [1] came to 4.51.

Regarding `COc1ccc(Cn2cc(C(=O)NCCO)c(=O)c3c(F)ccc(F)c32)cc1`, in assay [1], the pKb amounted to 4.65.

Take `COc1ccc(Cn2cc(C(=O)O)c(=O)c3c(F)ccc(OC)c32)cc1`: in assay [1], the pKb turned out to be 4.86.

Broadly, the pKb is the negative decadic logarithm of the Kb, by convention in mol/L. The low end stands for a high Kb, the high end for a low Kb. As a reminder, the EC50 is the concentration that produces a half-maximal response.

The values are drawn from ChEMBL document CHEMBL2396522, “Synthesis and pharmacological profiling of analogues of benzyl quinolone carboxylic acid (BQCA) as allosteric modulators of the M1 muscarinic receptor” (J Med Chem, 2013).
